The species entered for experiment [1] is Canis familiaris. Put plainly: Relative activity (fraction of the most active compound 24) was determined. Type of experiment: functional, Canis lupus familiaris.
Experiment [2] has as its system Canis familiaris. Kind of experiment: Evaluated for the heart rate at dose 0.5 mg/kg in 4 animals by poldine tachycardia test. Type of experiment: functional, Canis lupus familiaris. The method in brief:
(§1)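 Poldine tachycardia: dogs prepared surgically as in the triazine method; poldine methyl sulfate 0.5 mg/kg iv, then 30 min later test agent in increasing doses (0.5/1.0/2.5 mg/kg) at 30-min intervals; read-out is the maximum percent decrease in heart rate at each dose.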

Experiment [3] relates to Canis familiaris. Kind of experiment: Evaluated for the heart rate at dose 5.0 mg/kg in 4 animals by glucagon-induced tachycardia test. The class given is functional, Canis lupus familiaris.
Experiment [4] deals with Canis familiaris. Kind of experiment: Change in heart rate at the above D50 dose in conscious dogs. The class given is functional, Canis lupus familiaris. Put shortly: (§2)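 Triazine tachycardia in conscious dogs: carotid artery and jugular vein catheterized with heparinized saline; 18 h after surgery, triazine vasodilator U20388 12 mg/kg po; about 1 h later, dog in sling with arterial pressure and ECG monitored. Test agent infused iv at 0.8 (mg/kg)/min to 30 mg/kg total. D50 = dose giving 50% of maximal slowing in that animal; ΔHR50 = heart-rate change at D50; CS index = %ΔHR50/D50.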

Experiment [5] concerns Canis familiaris. Put plainly: Evaluated for the heart rate at dose 2.5 mg/kg in 4 animals by glucagon-induced tachycardia test. The class given is functional, Canis lupus familiaris.
Experiment [6] is filed under the species Canis familiaris. Kind of experiment: Percent decrease from the initial evaluated heart rate (percent delta HR50/HR0 x 100). The class given is functional, Canis lupus familiaris. The method in brief: as §2
In experiment [7] the test system is Canis familiaris. Kind of experiment: Evaluated for the heart rate at dose 1.0 mg/kg in 4 animals by poldine tachycardia test. The class given is functional, Canis lupus familiaris. Put shortly:
as §1

The test system of experiment [8] is Canis familiaris. Put plainly: Evaluated for the heart rate at dose 5.0 mg/kg in 4 animals by aminophylline-induced sinus tachycardia test. The class given is functional, Canis lupus familiaris.
The test system of experiment [9] is Canis familiaris. Put plainly: Evaluated for the heart rate at dose 2.5 mg/kg in 4 animals by aminophylline-induced sinus tachycardia test. Type of experiment: functional, Canis lupus familiaris.
The subject of experiment [10] is Canis familiaris. Put plainly: Evaluated for the heart rate at dose 1.0 mg/kg in 4 animals by aminophylline-induced sinus tachycardia test. The class given is functional, Canis lupus familiaris.
Experiment [11] has as its system Canis familiaris. Kind of experiment: Evaluated for the heart rate at dose 1.0 mg/kg in 4 animals by glucagon-induced tachycardia test. Type of experiment: functional, Canis lupus familiaris.
The test system of experiment [12] is Canis familiaris. Kind of experiment: Dose required to achieve 50 % of maximal cardiac slowing in triazine tachycardia test in conscious dog. The class given is functional, Canis lupus familiaris. The method in brief:
as §2

The test system of experiment [13] is Canis familiaris. Kind of experiment: Myocardial depression rating in anesthetized, ganglion-blocked dog; Weak activity.
Experiment [14] is filed under the species Canis familiaris. Put plainly: Cardiac slowing index was measured for potency and efficacy. The class given is functional, Canis lupus familiaris. Put shortly:
as §2

In experiment [15] the test system is Canis familiaris. Kind of experiment: Evaluated for the heart rate at dose 2.5 mg/kg in 4 animals by poldine tachycardia test. Type of experiment: functional, Canis lupus familiaris. Put shortly: as §1
Experiment [16] relates to Canis familiaris. Put plainly: Myocardial depression in conscious dog; Moderate activity. Type of experiment: functional, Canis lupus familiaris, Myocardium.
Experiment [17] is filed under the species Canis familiaris. Put plainly: Percent decrease from initial heart rate (percent delta HR50/HR0 x 100) in dogs. The class given is functional, Canis lupus familiaris. Put shortly:
as §2

Experiment [18] has as its system Canis familiaris. Put plainly: Myocardial depression in anesthetized, ganglion-blocked dog; Moderate activity.
The species entered for experiment [19] is Canis familiaris. Kind of experiment: Cardiac slowing index of the compound. Type of experiment: functional, Canis lupus familiaris. Put shortly: as §2
For experiment [20], the system named is Canis familiaris. Put plainly: Evaluated for the heart rate at dose 2.5 mg/kg in 5 animals by glucagon-induced tachycardia test. The class given is functional, Canis lupus familiaris.
In experiment [21] the test system is Canis familiaris. Kind of experiment: Evaluated for the heart rate at dose 1.0 mg/kg in 5 animals by glucagon-induced tachycardia test. The class given is functional, Canis lupus familiaris.
For experiment [22], the system named is Canis familiaris. Put plainly: Evaluated for the heart rate at dose 2.5 mg/kg in 3 animals by aminophylline-induced sinus tachycardia test. Type of experiment: functional, Canis lupus familiaris.
Experiment [23] concerns Canis familiaris. Kind of experiment: Evaluated for the heart rate at dose 1.0 mg/kg in 3 animals by aminophylline-induced sinus tachycardia test. The class given is functional, Canis lupus familiaris.
Experiment [24] deals with Canis familiaris. Put plainly: Evaluated for the myocardial depression rating which is barely observable for the given compound in anesthetized, ganglion-blocked dog.
Experiment [25] concerns Canis familiaris. Put plainly: Evaluated for the heart rate at dose 5.0 mg/kg in 3 animals by aminophylline-induced sinus tachycardia test. The class given is functional, Canis lupus familiaris.
The species named for experiment [26] is Canis familiaris. Kind of experiment: Evaluated for the dose required to achieve 50 % of the maximal cardiac slowing in the triazine tachycardia test. The class given is functional, Canis lupus familiaris. Put shortly:
as §2

`Cc1[nH]c2ccccc2c1SCC/N=C1\CCCN1C` gave a Relative activity in the experiment filed under Canis familiaris [1] of 0.14. In addition, the “Max decrease in heart rate” value was 15% in the experiment with Canis familiaris [2]; 42% in the experiment with Canis familiaris [3]; 29% with Canis familiaris [5]; 25% in the experiment on Canis familiaris [7]; 34% with Canis familiaris [8]; 23% with Canis familiaris [9]. Moreover, the “Max decrease in heart rate” value is on record as 12% in the experiment on Canis familiaris [10], 20% in the experiment on Canis familiaris [11] and 30% with Canis familiaris [15]. Moreover, the “Delta HR50” value with Canis familiaris [4] is listed as -34 beats min-1; in the experiment listed under Canis familiaris [6] it was 20.2%. In addition, the D50 in the experiment on Canis familiaris [12] was 4.5 mg/kg. In addition, in the experiment with Canis familiaris [13], the MD was 2.5. The CS index in the experiment filed under Canis familiaris [14] was determined as 4.5.
For `CN1CCC/C1=N\CCSc1cn(C/C=C/c2ccccc2)c2ccccc12`, in the experiment listed under Canis familiaris [1], the Relative activity is 0.12. The entries for the “Delta HR50” value in the experiment on Canis familiaris [4] and in the experiment filed under Canis familiaris [17] were -58 beats min-1 and 23.5%, respectively. This compound yielded an MD in the experiment with Canis familiaris [16] of 3. Also, the D50 in the experiment on Canis familiaris [12] is 6.1 mg/kg. In the experiment filed under Canis familiaris [14], this compound returned a CS index of 3.8.
As for `CCCCCCCCn1cc(SCC/N=C2\CCCN2C)c2ccccc21`, in the experiment on Canis familiaris [18], the MD is on record as 2. Besides, the “Delta HR50” value in the experiment with Canis familiaris [4] is -32 beats min-1; in the experiment filed under Canis familiaris [17], 14.8%. The CS index in the experiment filed under Canis familiaris [19] turned out to be 2. In the experiment with Canis familiaris [12], this compound had a D50 of 7.3 mg/kg.
Turning to `CCn1cc(SCC/N=C2\CCCN2C)c2ccccc21`, the Relative activity in the experiment listed under Canis familiaris [1] is 0.85. Besides, the “Max decrease in heart rate” value is recorded as 18% in the experiment with Canis familiaris [2]; 34% in the experiment with Canis familiaris [7]; 46% in the experiment with Canis familiaris [20]; 53% in the experiment on Canis familiaris [8]; 28% in the experiment on Canis familiaris [21]; 43% in the experiment with Canis familiaris [9]. Further, the “Max decrease in heart rate” value in the experiment on Canis familiaris [10] is recorded as 27%; in the experiment on Canis familiaris [15], 47%. For the same compound, the “Delta HR50” value with Canis familiaris [4] was -39 beats min-1; in the experiment filed under Canis familiaris [17] it was 21.8%. Also, the D50 with Canis familiaris [12] is 0.8 mg/kg. This compound also showed an MD with Canis familiaris [13] of 2. This compound showed a CS index in the experiment filed under Canis familiaris [14] of 27.2.
The compound `CC(C)COCC(CN(Cc1ccccc1)c1ccccc1)N1CCCC1` (centres undefined) [BEPRIDIL] displayed a Relative activity in the experiment filed under Canis familiaris [1] of 0.23. Besides, the “Max decrease in heart rate” value is recorded as 10% with Canis familiaris [2]; 45% in the experiment on Canis familiaris [3]; 30% in the experiment on Canis familiaris [5]; 18% in the experiment on Canis familiaris [7]; 23% in the experiment on Canis familiaris [22]; 13% in the experiment with Canis familiaris [23]. For the same compound, the “Max decrease in heart rate” value in the experiment with Canis familiaris [11] is listed as 16%; in the experiment on Canis familiaris [25] it was 39%; in the experiment on Canis familiaris [15] it was 25%. Moreover, the entries for the “Delta HR50” value in the experiment with Canis familiaris [4] and in the experiment listed under Canis familiaris [17] were -30 beats min-1 and 14.8%, respectively. In addition, the MD in the experiment with Canis familiaris [24] came to 1. Besides, in the experiment with Canis familiaris [12], the D50 was found to be 2 mg/kg. Moreover, the CS index in the experiment listed under Canis familiaris [14] is given as 7.4.
`CC(C)NCC(O)COc1cccc2ccccc12` (centres undefined) [PROPRANOLOL] displayed an MD in the experiment on Canis familiaris [18] of 3. In the experiment filed under Canis familiaris [1], the Relative activity turned out to be 0.13. Also, the “Max decrease in heart rate” value in the experiment with Canis familiaris [2] turned out to be 21%; in the experiment with Canis familiaris [5] it was 9%; in the experiment with Canis familiaris [7], 32%; with Canis familiaris [8], 37%; in the experiment with Canis familiaris [9], 32%; with Canis familiaris [10] it was 24%. Further, the “Max decrease in heart rate” value with Canis familiaris [11] worked out at 3%; with Canis familiaris [15], 38%. For the same compound, the “Delta HR50” value in the experiment with Canis familiaris [4] is -66 beats min-1; in the experiment listed under Canis familiaris [17], 28.5%. In the experiment listed under Canis familiaris [26], this compound came in with a D50 of 6.7 mg/kg. The CS index in the experiment filed under Canis familiaris [14] was determined as 4.2.

Source of the values: ChEMBL document CHEMBL1122506, “Cardiac-slowing amidines containing the 3-thioindone group. Potential antianginal agents” (1983).
